High-throughput results (PubChem BioAssay)
The list is not random: actives were taken first. Their share in the collection is about 0.75%.
Rad51 HR inh = Rad51 (human) homologous recombination inhibition; Q06609; hRad51 DNA strand exchange, fluorescence dequenching; inhibition, % at 10 µM; actives 0.085% (n = 200,000);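 active = inhibition above 40% at the single screening dose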;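 also: 0% = DMSO control wells and 100% = blanks with heterologous ssDNA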
Target sequence (Q06609 whole entry, looked up): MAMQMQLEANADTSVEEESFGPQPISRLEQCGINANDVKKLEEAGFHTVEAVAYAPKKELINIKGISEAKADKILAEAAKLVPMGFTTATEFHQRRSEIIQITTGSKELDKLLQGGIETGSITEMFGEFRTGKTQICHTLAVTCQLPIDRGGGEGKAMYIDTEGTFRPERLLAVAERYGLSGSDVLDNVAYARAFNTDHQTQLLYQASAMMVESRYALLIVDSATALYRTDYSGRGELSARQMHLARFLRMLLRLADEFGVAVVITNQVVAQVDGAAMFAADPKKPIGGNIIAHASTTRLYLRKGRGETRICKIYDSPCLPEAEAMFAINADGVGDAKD
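Test system: preformed human Rad51 ssDNA filaments; also added: Donor/quencher-labelled 47-bp dsDNA substrate; doses: 10 µM final, single point; times: 37 °C 15-min filament assembly, 30-min compound preincubation, 15-min exchange; detection: FRET fluorescence dequenching, excitation 485 nm, emission 520 nm; read-out basis: Fluorescence-based percent inhibition, control- and blank-normalised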
TbHK1 inh = blocks Trypanosoma brucei hexokinase 1 activity; recombinant TbHK1, G6PDH-coupled NADH A340; AID 1430; inhibition, % at 10 µM; actives 0.11% (n = 220,000);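 active = inhibition of 50% or more in the single-dose primary screen; inactive = inhibition below 50%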
NCF1 inh = blocks human p47phox regulatory protein of NADPH oxidases; p47phox/p22phox peptide binding, fluorescence polarization, 2 h; inhibition, % at 24.7 µM; actives 0.53% (n = 220,000); AID 1274;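 active = inhibition above about 30%, limit read from the data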;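 also: 0% = p47phox with labelled peptide and 100% = labelled peptide alone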
MDM2 E3 inh = blocks human Mdm2 ubiquitin ligase activity; Q00987; cell-based MDM2 ubiquitination luciferase reporter, 2 h; 0 = plate control, 100 = twice control, blank-subtracted; signal enhancement, % at 5 µM; actives 0.11% (n = 210,000); AID 1230;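 active = signal enhancement of 30% or more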;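 also: luminescence tracks abundance of the self-degrading MDM2-luciferase fusion protein; higher signal means inhibition of MDM2 E3 ligase activity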
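Material: Stable MDM2–luciferase fusion reporter cells | Amount: 2000 cells seeded into each well | Dosing: One concentration, 5 µM, with 0.2% DMSO | Incubation: 4 h cell settling then 2 h compound exposure, 37 °C | Measured by: Luciferase luminescence | Read-out basis: % enhancement relative to plate controls after blank subtraction | Benchmarks: Control and blank well means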
* hit, by the source's call; / = no result shown; + = active, no number.

SMILES	Rad51 HR inh	TbHK1 inh	NCF1 inh	MDM2 E3 inh
COc1cccc(C2=CC(=O)CC(C)(C)C2)n1	-3	/	/	/
CCCCCCCCC[n+]1cccc2c3ccccc3ccc21	1	-6	19	-66
O=C(Nc1nc2ccccc2n1CCN1CCOCC1)c1ccc(Cl)cc1	11	-10	-12	-16
O=C(c1ccc(Br)cc1)N1CCCC1	-3	-9	-14	-16
CCOC(=O)C1=C(O)CSC1=Nc1ccc(Cl)cc1	-9	2	+	-7
Cc1cc(C)n2nc(C(=O)NNC(=O)c3ccc(Cl)cc3)nc2n1	-7	-20	36*	/
CCOc1ccc(-c2nnn(CC(=O)Nc3ccccc3OC)n2)cc1OCC	-5	5	31*	-16
CCN1C(=O)N/C(=C/c2ccc(C)o2)C1=O	4	-27	1	0
Cc1ccccc1NC(=O)CCC(=O)OCC(=O)c1cccc([N+](=O)[O-])c1	/	3	32*	11
CCCCCCCCn1c(N2CCN(c3cccc(Cl)c3)CC2)nc2c1c(=O)[nH]c(=O)n2C	5	-1	-3	7
Cc1ccc(OCC(=O)Nc2sc3c(c2C#N)CC(C)(C)NC3(C)C)cc1	3	6	-8	2
Cc1nc(SCC(=O)Nc2cc(C(N)=O)cc(C(N)=O)c2)c2c(C)c(C)sc2n1	11	-9	-13	-4
Cc1cc(C(=O)Nn2cnc3ccccc3c2=O)ccc1[N+](=O)[O-]	/	-8	-1	-25
CCN1CCN(CCCNC(=O)c2ccc(/C=C3/Sc4ccccc4N(Cc4ccccc4F)C3=O)cc2)CC1	-10	-6	90*	-18
COc1ccc2[nH]c(C(=O)O)c(CCNC(C)=O)c2c1	/	6	-13	40*
Nc1ccc(N)c(C(=O)O)c1	-5	/	41*	/
COc1ccc2c(c1)C(=NNC(=O)c1ccccn1)c1cc(OC)ccc1-2	-21	-40	49*	-14
C/C(Cl)=C\Cn1c(NCCc2ccccc2)nc2c1c(=O)n(C)c(=O)n2C	-2	-3	-7	-12
CCOC(=O)C1(C)NC(c2cc(OC)c(OC)c(OC)c2)C2C(=O)N(CC)C(=O)C21 (stereo not drawn)	5	8	-15	/
Cc1ccc(Cn2cc(SCC(N)=O)c3ccccc32)cc1	-1	-2	37*	-11
O=C(Oc1ccc(C(=S)N2CCC(O)CC2)cc1)c1ccc(Cl)cc1	/	0	-12	-20
O=C(NCc1csc(-c2cccs2)n1)c1cccc(Cl)c1	-7	-10	-3	-2
Cc1ccc(NC(=S)N/C(=N/S(=O)(=O)c2ccccc2)c2ccccc2)cc1	-2	-13	164*	-5
O=C(N=Nc1c(O)[nH]c2ccc(Br)cc12)c1cc(-c2cccs2)nc2ccccc12	-12	-25	60*	-6
CCOC(=O)/C=C/C(=O)N1CCN(C(=O)/C=C/C(=O)OCC)CC1	-11	-3	-1	-2
SMILES	Rad51 HR inh	TbHK1 inh	NCF1 inh	MDM2 E3 inh
CCN1CCN(Cc2ccc(NC(=O)c3cc(NC(=O)c4cncc(-c5ccc(C#N)cc5)c4)cc(OC)c3)cc2C(F)(F)F)CC1	-4	-24	69*	22
CS(=O)(=O)n1nc(-c2ccc(Cl)cc2)nc1N	-5	2	2	-8
CCOC(=O)/C(C#N)=C\N(C)C	/	-6	40*	-14
COc1cccc2cc(C(=O)NNC(=O)c3ccc(Br)cc3)c(=O)oc12	-7	2	37*	-22
Nc1cc(Cl)ccc1N1C(=O)CCC1=O	-21	-6	31*	1
Cc1ccc(/C=C2\SC(=S)N(C3CCS(=O)(=O)C3)C2=O)o1 (stereo not drawn)	-7	-2	-20	-5
COc1ccc(CNC[C@@H](CCCCN(C)Cc2ccc(OC)cc2)N2C[C@H](c3ccccc3)N(CCc3ccc(Cl)c(Cl)c3)C(=O)C2=O)cc1	-7	10	50*	/
O=[N+]([O-])c1cccc(-c2ccc(/C=N/Nc3nc(N4CCCCC4)nc(N4CCCCC4)n3)o2)c1	/	-31	9	-27
Cc1cc(C)c(S(=O)(=O)N2CCCOC2CNC(=O)C(=O)NCc2cccs2)c(C)c1 (stereo not drawn)	10	-2	-14	30
Cn1c(SCc2ccc(C#N)cc2)nnc1-c1ccccc1	-4	4	-5	-10
Cc1nn(CCCC(=O)NCc2ccccc2)c(C)c1[N+](=O)[O-]	-5	36	-10	40*
Cc1cc(NC(=O)C2CC2)ncc1NC(=O)C12CC3CC(CC(C3)C1)C2	-1	2	-6	30*
C/C(=C/CCC(C)C1CCC2(C)C3CCC4C(C)(C)C(=O)CCC4(C)C3=CCC12C)C(=O)O (stereo not drawn)	-9	1	-5	-7
CN(C)c1nc(-c2ccccc2)cc(C(F)(F)F)c1C#N	3	3	-2	-1
COc1ccc(OC)c(C2C(C#N)=C(N)Oc3cc(N)ccc32)c1 (stereo not drawn)	-36	-4	-7	-10
COc1cc(/C=C2\COC/C(=C\c3cc(OC)c(OC)c(OC)c3)C2=O)cc(OC)c1OC	13	-17	-19	69*
CCOC(=O)C1C(c2ccccc2)N(C)OC1(O)C(F)(F)F (stereo not drawn)	6	0	-12	35*
COc1cccc2c1OC1(C)CC2NC(=O)N1Cc1ccccc1 (stereo not drawn)	-2	28	-5	-17
CCCCCCCCCCCCCCCCn1cc[n+](CC(C)=O)c1	4	39	96*	-11
Cc1cc(C(C)(C)C)ccc1OCCCCN1CCCC1	1	12	-9	-4
COc1ccc(OCC(=O)OC2CCCN(C)C2)cc1 (stereo not drawn)	10	-4	-3	-17
O=C1C2C3C=CC(C4CC34)C2C(=O)N1/N=C/c1c[nH]c2ccccc12 (stereo not drawn)	/	-17	-13	-26
CCCc1ccc(/C=C2\C(=O)c3ccccc3C(O)=C2C(=O)OCC)cc1	-1	9	3	-13
CCN(CC)C1=CC2=CC(=C(C#N)C#N)CCC2CC1 (stereo not drawn)	/	-1	62*	-29
Cc1ccc(C)c(NC(=O)c2sc(Cl)nc2-c2ccccc2)c1	0	-9	2	-16
O=C(Cc1cccs1)N(Cc1ccco1)C1(C(=O)NC2CCCCC2)CCCCC1	-5	7	43*	-4
CCC(=O)Nc1nc2ccccc2n1CCN1CCOCC1	/	-2	38*	4
COc1ccc(-c2csc(NC(CO)c3nc4ccccc4n3CCCO)n2)cc1 (stereo not drawn)	-3	/	/	/
COc1ccccc1NC(=O)CN1CCSc2ccccc21	18	-3	-9	9
